Key:
[1] = target: T1, Dual specificity calcium/calmodulin-dependent 3',5'-cyclic nucleotide phosphodiesterase 1A (Homo sapiens, UniProt P54750); experiment: Inhibition of recombinant full length GST-tagged PDE1A (unknown origin) expressed in baculovirus infected Sf9 insect cells using FAM-cAMP as substrate incubated for 1.5 hrs by IMAP-FP assay
Outline: (§1)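 PDE enzymes incubated with compound or vehicle and 50 nM TAMRA-cGMP or FAM-cAMP substrate for 1.5 h at 30 °C. Activity read by IMAP fluorescence polarization. IC50 from 10 concentrations, at least two replicates each, fitted by four-parameter logistic. Dose–response repeated at least twice; mean of at least two experiments.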

[2] = target: T1, Dual specificity calcium/calmodulin-dependent 3',5'-cyclic nucleotide phosphodiesterase 1A; experiment: Inhibition of recombinant full length GST-tagged PDE1A (unknown origin) expressed in baculovirus infected Sf9 insect cells using TAMRA-cGMP as substrate incubated for 1.5 hrs by IMAP-FP assay; outline: as §1
[3] = target: T2, cGMP-inhibited 3',5'-cyclic phosphodiesterase 3A (Homo sapiens, UniProt Q14432); experiment: Inhibition of recombinant GST-tagged PDE3A (669 to end residues) (unknown origin) expressed in baculovirus infected Sf9 insect cells using FAM-cAMP as substrate incubated for 1.5 hrs by IMAP-FP assay; outline: as §1
T2 sequence (Q14432 whole entry): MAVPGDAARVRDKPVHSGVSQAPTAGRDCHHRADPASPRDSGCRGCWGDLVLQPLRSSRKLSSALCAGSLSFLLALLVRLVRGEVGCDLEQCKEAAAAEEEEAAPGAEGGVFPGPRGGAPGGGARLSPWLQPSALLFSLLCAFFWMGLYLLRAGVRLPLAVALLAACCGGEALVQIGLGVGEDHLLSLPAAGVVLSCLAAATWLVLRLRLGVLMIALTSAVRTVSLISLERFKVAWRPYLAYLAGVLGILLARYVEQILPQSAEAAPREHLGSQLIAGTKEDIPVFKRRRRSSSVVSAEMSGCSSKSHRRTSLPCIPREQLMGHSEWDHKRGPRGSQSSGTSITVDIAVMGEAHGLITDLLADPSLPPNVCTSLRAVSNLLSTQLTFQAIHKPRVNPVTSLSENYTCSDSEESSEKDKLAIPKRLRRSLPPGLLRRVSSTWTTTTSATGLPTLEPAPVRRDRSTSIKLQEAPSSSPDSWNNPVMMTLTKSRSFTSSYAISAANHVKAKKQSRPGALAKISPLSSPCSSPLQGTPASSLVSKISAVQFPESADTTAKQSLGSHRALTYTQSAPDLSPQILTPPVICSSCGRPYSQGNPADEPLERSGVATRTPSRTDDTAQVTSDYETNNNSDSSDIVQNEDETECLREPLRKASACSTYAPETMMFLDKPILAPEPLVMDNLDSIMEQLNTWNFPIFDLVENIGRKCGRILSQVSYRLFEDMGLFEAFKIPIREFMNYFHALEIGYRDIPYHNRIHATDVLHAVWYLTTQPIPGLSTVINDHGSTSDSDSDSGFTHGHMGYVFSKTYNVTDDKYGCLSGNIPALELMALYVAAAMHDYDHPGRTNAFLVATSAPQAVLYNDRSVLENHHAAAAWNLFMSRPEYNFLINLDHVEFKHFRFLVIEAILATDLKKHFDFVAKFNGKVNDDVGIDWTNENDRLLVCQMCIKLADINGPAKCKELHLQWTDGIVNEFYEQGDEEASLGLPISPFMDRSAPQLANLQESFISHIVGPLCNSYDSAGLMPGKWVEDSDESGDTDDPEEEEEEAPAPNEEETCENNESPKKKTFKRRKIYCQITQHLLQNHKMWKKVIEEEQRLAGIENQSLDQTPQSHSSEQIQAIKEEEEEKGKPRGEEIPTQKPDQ

[4] = target: T2, cGMP-inhibited 3',5'-cyclic phosphodiesterase 3A; experiment: Inhibition of recombinant GST-tagged PDE3A (669 to end residues) (unknown origin) expressed in baculovirus infected Sf9 insect cells using TAMRA-cGMP as substrate incubated for 1.5 hrs by IMAP-FP assay; outline: as §1
[5] = target: T3, cAMP and cAMP-inhibited cGMP 3',5'-cyclic phosphodiesterase 10A (Homo sapiens, UniProt Q9Y233); experiment: Inhibition of recombinant GST-tagged full length PDE10A2 (unknown origin) expressed in baculovirus infected Sf9 insect cells using FAM-cAMP as substrate incubated for 1.5 hrs by IMAP-FP assay; outline: as §1
T3 sequence (Q9Y233 whole entry): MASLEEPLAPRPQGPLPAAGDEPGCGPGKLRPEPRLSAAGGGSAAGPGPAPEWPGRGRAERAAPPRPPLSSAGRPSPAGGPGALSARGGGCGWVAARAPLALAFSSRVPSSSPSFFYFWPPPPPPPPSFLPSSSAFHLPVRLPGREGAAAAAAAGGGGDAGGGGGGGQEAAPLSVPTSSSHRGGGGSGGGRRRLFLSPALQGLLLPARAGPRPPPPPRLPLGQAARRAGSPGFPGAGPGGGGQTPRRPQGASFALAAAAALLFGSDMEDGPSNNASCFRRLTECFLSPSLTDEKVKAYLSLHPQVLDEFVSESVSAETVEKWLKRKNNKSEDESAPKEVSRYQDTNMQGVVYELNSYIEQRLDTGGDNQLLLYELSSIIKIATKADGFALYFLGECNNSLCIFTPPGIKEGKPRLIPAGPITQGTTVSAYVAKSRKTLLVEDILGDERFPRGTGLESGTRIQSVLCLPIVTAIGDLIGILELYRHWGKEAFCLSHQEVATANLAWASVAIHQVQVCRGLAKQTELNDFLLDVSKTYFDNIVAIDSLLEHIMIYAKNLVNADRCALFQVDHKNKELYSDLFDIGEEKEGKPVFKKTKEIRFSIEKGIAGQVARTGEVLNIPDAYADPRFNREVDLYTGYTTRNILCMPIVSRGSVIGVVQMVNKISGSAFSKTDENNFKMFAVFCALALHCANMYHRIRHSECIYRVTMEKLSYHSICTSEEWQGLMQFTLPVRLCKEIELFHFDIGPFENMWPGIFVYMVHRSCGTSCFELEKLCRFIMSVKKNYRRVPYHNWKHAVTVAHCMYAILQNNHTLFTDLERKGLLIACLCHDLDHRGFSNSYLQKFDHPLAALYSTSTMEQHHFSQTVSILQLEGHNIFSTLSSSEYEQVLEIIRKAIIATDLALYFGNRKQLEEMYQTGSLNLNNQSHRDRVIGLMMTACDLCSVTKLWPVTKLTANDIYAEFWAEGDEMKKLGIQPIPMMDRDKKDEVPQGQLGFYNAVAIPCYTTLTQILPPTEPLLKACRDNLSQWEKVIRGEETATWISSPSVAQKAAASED

[6] = target: T3, cAMP and cAMP-inhibited cGMP 3',5'-cyclic phosphodiesterase 10A; experiment: Inhibition of recombinant GST-tagged full length PDE10A2 (unknown origin) expressed in baculovirus infected Sf9 insect cells using TAMRA-cGMP as substrate incubated for 1.5 hrs by IMAP-FP assay; outline: as §1
[7] = target: T4, Dual 3',5'-cyclic-AMP and -GMP phosphodiesterase 11A (Homo sapiens, UniProt Q9HCR9); experiment: Inhibition of recombinant GST-tagged full length PDE11A4 (unknown origin) expressed in baculovirus infected Sf9 insect cells using FAM-cAMP as substrate incubated for 1.5 hrs by IMAP-FP assay; outline: as §1
T4 sequence (Q9HCR9 whole entry): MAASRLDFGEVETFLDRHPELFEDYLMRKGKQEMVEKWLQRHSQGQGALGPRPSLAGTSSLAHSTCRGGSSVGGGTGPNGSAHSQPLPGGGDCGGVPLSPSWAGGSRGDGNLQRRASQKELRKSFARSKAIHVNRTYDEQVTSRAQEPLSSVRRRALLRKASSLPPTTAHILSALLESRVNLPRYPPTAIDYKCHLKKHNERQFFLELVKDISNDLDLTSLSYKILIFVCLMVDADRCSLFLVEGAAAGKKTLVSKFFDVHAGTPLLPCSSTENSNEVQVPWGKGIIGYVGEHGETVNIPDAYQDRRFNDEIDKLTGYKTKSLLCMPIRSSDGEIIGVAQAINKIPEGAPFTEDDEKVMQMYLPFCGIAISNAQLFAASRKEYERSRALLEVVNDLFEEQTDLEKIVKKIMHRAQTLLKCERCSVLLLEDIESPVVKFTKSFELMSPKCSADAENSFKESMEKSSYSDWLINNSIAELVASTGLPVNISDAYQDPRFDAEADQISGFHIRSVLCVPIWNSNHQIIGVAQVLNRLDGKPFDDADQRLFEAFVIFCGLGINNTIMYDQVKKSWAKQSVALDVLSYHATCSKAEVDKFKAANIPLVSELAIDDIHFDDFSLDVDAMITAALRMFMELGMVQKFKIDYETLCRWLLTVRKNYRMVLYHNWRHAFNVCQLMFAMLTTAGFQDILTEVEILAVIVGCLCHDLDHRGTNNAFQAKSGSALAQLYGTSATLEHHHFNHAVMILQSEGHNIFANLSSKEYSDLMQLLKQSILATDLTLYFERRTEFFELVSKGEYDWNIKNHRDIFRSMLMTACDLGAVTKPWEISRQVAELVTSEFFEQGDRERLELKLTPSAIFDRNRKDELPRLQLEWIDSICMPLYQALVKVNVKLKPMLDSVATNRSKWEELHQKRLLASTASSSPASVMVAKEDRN

[8] = target: T4, Dual 3',5'-cyclic-AMP and -GMP phosphodiesterase 11A; experiment: Inhibition of recombinant GST-tagged full length PDE11A4 (unknown origin) expressed in baculovirus infected Sf9 insect cells using TAMRA-cGMP as substrate incubated for 1.5 hrs by IMAP-FP assay; outline: as §1
[9] = Observed volume of distribution in C57BL/6N mouse at 150 mg/kg, po administered as single dose measured up to 8 hrs by LC-MS/MS analysis; assay type: ADME, organism-based; details: in vivo
[10] = Toxicity in athymic nude-Foxn1nu mouse assessed as drug tolerance at 50 to 150 mg/kg, po bid for 28 days; assay type: organism-based; details: in vivo, 672 h, dose 50-150 mg/kg, time 28 day
Outline: (§2)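 Female athymic nude-Foxn1nu mice, 8–9 weeks, 18–24 g, n=4 per group. Oral gavage at 50, 100 or 150 mg/kg twice daily, or vehicle, for 28 days. Formulation ethanol/water/Maalox (7:3:90, v/v/v). Toxicity signs monitored daily. Body weight recorded daily in week 1, then twice weekly, as percent change from starting weight.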

[11] = Toxicity in athymic nude-Foxn1nu mouse assessed as body weight gain at 50 to 150 mg/kg, po bid for 28 days; assay type: organism-based; details: in vivo, 672 h, dose 50-150 mg/kg, time 28 day; outline: as §2
[12] = Toxicity in athymic nude-Foxn1nu mouse assessed as effect on kidney at 50 to 150 mg/kg, po bid for 28 days; assay type: organism-based; details: in vivo, 672 h, dose 50-150 mg/kg, time 28 day
[13] = Half life in C57BL/6N mouse at 150 mg/kg, po administered as single dose measured up to 8 hrs by LC-MS/MS analysis; assay type: ADME, organism-based; details: in vivo
[14] = human, microsomes, 1 h, 1 µM

T1 sequence (P54750 whole entry): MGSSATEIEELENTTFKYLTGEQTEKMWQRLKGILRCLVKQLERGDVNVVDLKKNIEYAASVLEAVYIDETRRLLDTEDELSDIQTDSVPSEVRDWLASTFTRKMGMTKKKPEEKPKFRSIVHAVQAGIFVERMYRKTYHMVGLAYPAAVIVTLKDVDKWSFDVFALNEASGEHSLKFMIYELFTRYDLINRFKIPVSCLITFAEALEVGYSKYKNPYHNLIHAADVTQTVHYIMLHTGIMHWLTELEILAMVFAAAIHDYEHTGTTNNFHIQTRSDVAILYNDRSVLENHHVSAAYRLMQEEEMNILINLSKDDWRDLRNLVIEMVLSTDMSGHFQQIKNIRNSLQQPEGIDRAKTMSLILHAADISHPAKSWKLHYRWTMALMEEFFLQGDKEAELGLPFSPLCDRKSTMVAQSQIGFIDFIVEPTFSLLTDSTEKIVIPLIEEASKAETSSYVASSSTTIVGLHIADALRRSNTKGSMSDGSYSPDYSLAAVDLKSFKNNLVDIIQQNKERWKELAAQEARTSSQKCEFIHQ

IC50 [1]: > 10 µM
IC50 [2]: > 10 µM
IC50 [3]: > 10 µM
IC50 [4]: > 10 µM
IC50 [5]: > 10 µM
IC50 [6]: > 10 µM
IC50 [7]: > 10 µM
IC50 [8]: > 10 µM
Vd [9]: 625 mL
half-life [13]: 2.33 h
t1/2 [14]: 0.367 h
SMILES: COc1c(F)cc(C2CC(C(C)(C)C)=NN2c2ccc(C(=O)N3CCN(C)CC3)cc2)cc1F (centres undefined)
Activity [10]: Non-Toxic
Activity [11]: Non-Toxic
Activity [12]: Non-Toxic

— ChEMBL document CHEMBL4808175 (J Med Chem, 2021)
